Test results published in the EternaBench riboswitch data.

Tested on: MS2 coat protein
Test: apparent Kd, MS2 coat protein; higher = weaker binding; RNA-MaP array; FMN 200 µM where present
Method in brief: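 The titrant was SNAP-549-labelled MS2 coat protein, run from 0.7 or 1.5 nM in doubling steps to 3 µM. It was applied to designs transcribed by stalled E. coli RNA polymerase on Illumina sequencing-chip clusters, without ligand first and then with constant ligand, in 100 mM Tris-HCl pH 7.5, 80 mM KCl, 4 mM MgCl2, BSA, DTT, yeast tRNA and Tween-20. The apparent Kd is the median of filtered per-cluster binding-curve fits, with green signal normalised to red-channel RNA signal and control-cluster median Fmax.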

[1] = designed as: ON switch for flavin mononucleotide, no ligand
[2] = ligand present: flavin mononucleotide, designed as: ON switch for flavin mononucleotide
[3] = designed as: OFF switch for flavin mononucleotide, no ligand
[4] = ligand present: flavin mononucleotide, designed as: OFF switch for flavin mononucleotide

| Sequence | apparent Kd [1] | apparent Kd [2] | apparent Kd [3] | apparent Kd [4] |
| --- | --- | --- | --- | --- |
| CGAUAUAACUCAGGAUAUCGGCAUGGGUAGAUUACAUGAGGAUCACCCAUGUGCAUGUCCCGGCACGAGAAGGGAGUAACGCAU | 290 nM | 47.8 nM |  |  |
| UUUUAAUAAGAGAAGGAGGACUUCAUGAGGAUCACCCAUGUGUUAGUACUUAGGAUAUUUAAUAACAUGAGGAUCACCCAUGUC | 44.1 nM | 43 nM |  |  |
| UUAUUUAUACAAGGAUAUCAAUUAUAUACACAUCCUACAUGAGGAUCACCCAUGUUUUAUUUUUUUGAGAAGGUGUAUUGUCGG | 21.2 nM | 27.6 nM |  |  |
| GUCGUGUGAGGAUAUCGAUUAUGGAAGUCUAGAUCCAUACGCGAGAAGGCACAUGAGGAUCACCCAUGUAAUGG |  |  | 337 nM | 96.1 nM |
| GAUUGACAUGAGGAUCACCCAUGUGAGGAUAUCGGCCGGACCUUGUUAGCUUCCAUCGCGAGAAGGCACAUAGG |  |  | 28.1 nM | 37.1 nM |
| AAACAGGGAGGAUAUACAUAGAUCGUCUAACCUAAUUGGUCACAUGAGGAUCACCCAUGUAGAAGGCCCUUAGG |  |  | 24.6 nM | 144 nM |
| CCGGGAAUAUUAAAUACCUCAACAUGAGGAUCACCCAUGUUGCAGGAUAUCAAUGAGUUGGAAAAUGAGAAGGGCAGCGGGAGA |  |  | 5.81 nM | 7.34 nM |
| GAAAAGGUAGGAUAUACGAAAAAAAAGGGUAGAAAAAAAACACAUGAGGAUCACCCAUGUAGAAGGACCAAAAG |  |  | 31.9 nM | 94.1 nM |
| GGAUCGAAAGUGAGGAUAUGCUGGUCCUUGGAUCAGCAGAAGGCACAUGAGGAUCACCCAUGUGUUCCCGGUCC |  |  | 19.7 nM | 99.8 nM |
| ACUAUACGAGGAUAUACUGUCGGGCCUCGGACAUAAAUACGACAUGAGGAUCACCCAUGUAGAAGGCGUUUACU |  |  | 31.2 nM | 54 nM |
| CAGGUAGACUGAGGAUAUACACAAAACAGCUAGUCUAUCUAGCUGCUCACAUGAGGAUCACCCAUGUAGAAGGCAGUCUGCCUG |  |  | 18.4 nM | 37.8 nM |
| GACCUCCCUGUAAGGAUAUCCGUGCAUCAAAGCAAGGAGAAGGUACAUGAGGAUCACCCAUGUCACCCGCGUUA |  |  | 14.7 nM | 21 nM |
| UAAAUCUUGUAAGGAUAUACACGAGAUUCAAGUGUAGAAGGUACUUACAUGAGGAUCACCCAUGUAUACAUGGAUAAUAUAUAU | 206 nM | 32.2 nM |  |  |
| GCUGUCGCGUGAGGAUAUGGUCGGCUGUGCUGACCAGAAGGCAUGUCAAUAGACAUGAGGAUCACCCAUGUGGUUAGGGCGGCU | 865 nM | 127 nM |  |  |
| UUUAUUUAGGCAGGAUAUACAUGUAUAUAUAUUUCUUUAUAUCUUAUUACAUGAGGAUCACCCAUGUAGAAGGGCCUUCUUAUA |  |  | 26.7 nM | 30.6 nM |
| AAGUAGGUAGGAUAUACAUGGAUAUACAUUCAUGUGGACCUACAUGAGGAUCACCCAUGUAGAAGGACCUAUAA |  |  | 40.4 nM | 58 nM |
| GAUAGGACAGAGAAGGACAUAGCUAGAGAUACUAGCAUAAGAACUUCAACAUGAGGAUCACCCAUGUAGGAUAUCUGUCCUAUC |  |  | 6.88 nM | 8.76 nM |
| ACCAAUGCAGGAUAUACAUGAGGAUCACCCAUGUAUAACCUACAUAGGUGAUCAUCAUGUAGAAGGGCAUUGGA |  |  | 14.6 nM | 15.1 nM |
| GGGCUCGGAGGAUAUACAAUGGGCCCGGGAAACCGGGCCCUACAUGAGGAUCACCCAUGUAGAAGGUCGGGUCU |  |  | 15.5 nM | 24.1 nM |
| GUCAGCUCGUGAGGAUAUACAUGAUAGAUCGAUUAAUUAAUUAAUUUAACAUGAGGAUCACCCAUGUAGAAGGUACGAGCUGAU |  |  | 61.6 nM | 45.2 nM |
| CUUUUGUGAGGAUAUCAGUUGUAAAAAAAUAAAAUUACUACUGAGAAGGCACAUGAGGAUCACCCAUGUUCCUC |  |  | 35 nM | 140 nM |
| GCAUUGAUAACAGGAUAUAUGUUUCCUACAUGAGGAUCACCCAUGUAGGUGAUCAGCCGAGAAAAGUAGAAGGGUUAUCAAUGC | 16.7 nM | 15.4 nM |  |  |
| CGUAGGAUCCAGAAGGCAUGAAACAUGAGGAUCACCCAUGUCAAAUACAUGAGGAUAUGGAUCCUACGAAAAGUGCGAAAGCAC | 3.95 nM | 3.84 nM |  |  |
| CCGCCCUGAGGAUAUCCACCCUCAUACAUGAGGAUCACCCAUGUUCACCCUUGGGUUCCCGGAGAAGGCAGCUUUC |  |  | 347 nM | 393 nM |

| Sequence | apparent Kd [1] | apparent Kd [2] | apparent Kd [3] | apparent Kd [4] |
| --- | --- | --- | --- | --- |
| GUGGUCAGACAUGAGGAUCACCCAUGUGGAAUAAAUAACGGACAGGAUAUCGAAUAUAGGAUAUACGAGAAGGGUUGAUUGGUG | 83.7 nM | 106 nM |  |  |
| UCAUUUCUGUAAGGAUAUUAAAACAUGACGAUACAUGAGGAUCACCCAUGUUAAGAAGGUACAAAUACAUAUAAUGCAAUGUUC |  |  | 15.7 nM | 14.8 nM |
| AUUAUUAUAAAUUAAGGAAGAAUCAGAAGGCGUUACAUGAGGAUCACCCAUGUUUUGUAUAGUAACGAGGAUAUGAUAUGGAAA |  |  | 17.5 nM | 14 nM |
| AUCAGCUCGUCAGGAUAUACGUCACUGCGUCAGCAAUGUGGUAAGAUCACAUGAGGAUCACCCAUGUAGAAGGGACGAGCUGAU |  |  | 29.9 nM | 289 nM |
| CAGAAGUCAGGAUAUGCAUGGCGGGACUUGCGUCGUGGCGUGCAGAAGGGACAUGAGGAUCACCCAUGUGGAGC |  |  | 118 nM | 182 nM |
| GGUGCAUGUGAGAAGGCGAUCAUGAAACAUGAUCGAGGAUAUCAUGUAAACAUGAGGAUCACCCAUGUAUGGGAAAAGUGCACC | 97.9 nM | 10.1 nM |  |  |
| CUUCUGUCAGGAUAUGCGAAUCACCACUAGGUCAGUGGUGAGCAGAAGGGACAUGAGGAUCACCCAUGUAAAGU |  |  | 37 nM | 166 nM |
| UCGCGGGUGCAGAAGGGAUAGGCCUAUUGUCGUGGAGUCUAAACUUAACAUGAGGAUCACCCAUGUCAGGAUAUGCCCACGCGA |  |  | 9.17 nM | 10.2 nM |
| GGGCCGGUGGAGAAGGAGCUUGCAAAACGCAUGCUAGGAUAUCCACAUGAGGAUCACCCAUGUGGGAAUAUCUGGUUUUCACAG |  |  | 4.09 nM | 4.79 nM |
| GGUCCAACAUGAGGAUAUAGCACCUUAUUGGUGCUAGAAGGCGUGUCGGUAGACAUGAGGAUCACCCAUGUAAUACAUUGGACC | 218 nM | 28.5 nM |  |  |
| AUUAUAUAGUCAGGAUAUAGAAUAUUAUUUUAACAUGAGGAUCACCCAUGUAACCUUAUGUGUAGCUAGAAGGGACAUUUAUUA |  |  | 85.5 nM | 131 nM |
| CACGAUCAUGUAGGAUAUAUACUGGAAUACAGUAUAGAAGGACAUGAGGAUCACCCAUGUUAAGUGCCUCCAAGUAAGAUCGUG |  |  | 17 nM | 23 nM |
| AUCAGCUCGUCAGGAUAUACGUCACUGCUUCGGCAGUGUGGUAAGAUCACAUGAGGAUCACCCAUGUAGAAGGGACGAGCUGAA |  |  | 13.3 nM | 259 nM |
| UUAAUUUGAUGAUAUUAUGAUAUUAGAAGGCUGUACAUGUUGAUACAUGAGGAUCACCCAUGUAUAGAGGAUAUAGACAAUUUU |  |  | 27.8 nM | 57.3 nM |
| AAGACACAUGAGGAUCACCCAUGUCAAGAGAGACGAGGAUAUCUGAAUUAAUUAAAUUAAGGAGAAGGCGUGAAAA | 78.9 nM | 30.9 nM |  |  |
| UCGUGCCGGGUUACGAUCGACCCACAUGAGGAUCACCCAUGUAGAAGGACCAGCGUCGGCCCUUGGUAGGAUAUACAUGAAAUC |  |  | 106 nM | 135 nM |
| AUAUGAUAGAUAGGAUAUACUAUGGUUUAAGAAGUAGAAGGAUCAAUUGGGAAAUGUACAUGAGGAUCACCCAUGUUAUAGGUU | 35.2 nM | 33.5 nM |  |  |
| CGUAAGAUGCAGAAGGUGUUAGCUAGAGCUACGACAUGAGGAUCACCCAUGUACUAGAAACAGUACAAGGAUAUGCAUCUUACC | 18.8 nM | 6.58 nM |  |  |
| UAGAUGGGAGGAUAUACAUAGAUACAGAUUCAUGUAGUGCUACAUGAGGAUCACCCAUGUAGAAGGCCCGUCUU |  |  | 33 nM | 355 nM |
| UUUUUGUCAGGAUAUGACUAGAUGCACGUUAGUGUGUUUACUUAGAAGGGACAUGAGGAUCACCCAUGUAUUCC |  |  | 28.9 nM | 24.1 nM |
| ACCGUAUGAACAUGAGGAUCACCCAUGUAUCCGAAAGGGAAUGAGGAUAUCGAUAGCAAAGCUAUCGAGAAGGCAUGGGACGGU | 460 nM | 434 nM |  |  |
| UGAACUAUGUAGAAGGCCCAUAUUUAUACUUAGGGAGGAUAUACAUGAGGAUCACCCAUGUAUAGAGCAAGUGGACUUGUCACU |  |  | 17.9 nM | 20.2 nM |
| UGCCGUAGAGGAUAUACAUUGAAUUUGAUUCAUGUAAAACUACAUGAGGAUCACCCAUGUAGAAGGCUAUGGCU |  |  | 17.9 nM | 34.4 nM |
| AUGCUUCACACAGGAUAUACAUGAGGAUCACCCAUGUGUCCAAAGUAGCCGACACGAGCUACGUCGUAGAAGGGUGUGAAGCAU |  |  | 18.8 nM | 87.3 nM |
